Source: PubChem BioAssay (several laboratories)
HTR5A inv ctr = counter-screen for OPRM1-OPRD1 inverse agonists: human HTR5A inverse agonism; P47898; HTR5A cell line, luminescence; inhibition, % at 9.3 µM; actives 0.083% (n = 340,000); AID 504634; in the data active means inhibition mostly above about 23%, no sharp cut-off; inactive means mostly below about 18%;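 further: 0% = cells with DMSO and 100% = no-cell wells with DMSO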
Target sequence (P47898 whole entry, looked up): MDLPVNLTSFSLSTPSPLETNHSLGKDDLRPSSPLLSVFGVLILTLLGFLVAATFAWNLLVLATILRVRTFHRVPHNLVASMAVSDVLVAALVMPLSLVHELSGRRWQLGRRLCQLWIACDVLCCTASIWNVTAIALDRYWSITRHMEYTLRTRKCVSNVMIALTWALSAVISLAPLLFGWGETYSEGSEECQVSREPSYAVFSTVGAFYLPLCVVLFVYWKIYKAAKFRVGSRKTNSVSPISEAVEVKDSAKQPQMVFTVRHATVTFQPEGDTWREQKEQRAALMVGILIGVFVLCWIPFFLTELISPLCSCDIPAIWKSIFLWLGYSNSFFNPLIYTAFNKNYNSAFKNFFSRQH
MOR-DOR inv ag = mu-delta opioid heterodimer inverse agonism | P35372+P41143 | cell-based MOR-DOR heterodimer luminescence | inhibition, % at 9.3 µM | actives 0.21% (n = 340,000) | AID 504357; in the data active means inhibition above about 22%, passing the limit was not always enough;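 further: 0% = cells with DMSO and 100% = wells without cells with DMSO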
OPRM1-OPRD1 ag = agonists of human mu-delta opioid receptor heterodimerization | activation, % at 9.3 µM | actives 0.3% (n = 340,000) | AID 504326 | cells, OPRM1-OPRD1 heterodimerization, luminescence | P35372+P41143;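 further: 0% = vehicle-treated cells and 100% = reference agonist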
Lipid droplet = modulators of hepatic lipid droplet formation. AML12 mouse hepatocytes, oleate lipid droplets, BODIPY imaging. inhibition, % at 6.5 µM. actives 0.4% (n = 240,000);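 active means lipid droplet intensity inhibited by at least 50%, with more than 500 cells counted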
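Test system: AML12 hepatocytes (mouse); reagent: oleate loading, 100 µM; dosing: one dose, 6.5 µM compound; incubation: overnight exposure; signal: fluorescence imaging, 20x objective, two fields per well; read-out basis: % inhibition of corrected integrated BODIPY droplet signal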
HTR5A ag = HTR5A agonism, opioid heterodimer counter-screen; activation, % at 9.3 µM; actives 0.61% (n = 340,000); P47898; HTR5A agonist assay, luminescence, cell-based; in the data active means activation mostly above about 9.5%, no sharp cut-off; inactive means mostly below about 7.6%;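 further: 0% = cells with vehicle only and 100% = reference agonist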
MOR-DOR ag conf = OPRM1-OPRD1 heterodimer agonism, confirmation | shares compounds with OPRM1-OPRD1 ag | cells, MOR-DOR heterodimerization, luminescence complementation | activation, % at 9.3 µM | actives 45% (n = 830) | AID 504904;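 further: 0% = vehicle-treated cells and 100% = reference agonist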
HTR5A ag ctr2 = activates human HTR5A in OPRM1-OPRD1 agonist counter-screen. AID 504905. HTR5A agonist counterscreen, cell luminescence. actives 8% (n = 830). activation, % at 9.3 µM. shares compounds with OPRM1-OPRD1 ag; in the data active means activation above about 17%;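 further: 0% = vehicle-treated cells and 100% = reference agonist response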
MOR-DOR inv conf = confirmation of human OPRM1-OPRD1 heterodimerization inverse agonists. shares compounds with MOR-DOR inv ag. cells expressing OPRM1/OPRD1 heterodimer, luminescence. inhibition, % at 9.3 µM. actives 20% (n = 580). AID 504900; in the data active means inhibition above about 32%;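 further: 0% = cells with DMSO and 100% = wells lacking cells with DMSO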
HTR5A inv ctr2 = inverse agonist of human HTR5A in OPRM1-OPRD1 counter-screen; shares compounds with MOR-DOR inv ag; inhibition, % at 9.3 µM; 580 tested, under 10 active; HTR5A-expressing cells, luminescence, inverse agonism; AID 504914; call rule not given here;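 further: 0% = cells with DMSO and 100% = no-cell wells with DMSO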
* = called active by the depositor; i = inactive; . = no result given. The list is not random: actives were taken first. Their share in the collection is about 1.4%. Unless noted, no stated cut-off is given here; in the data, active means activation above about 18%; inactive means the rest.

SMILES | HTR5A inv ctr | MOR-DOR inv ag | OPRM1-OPRD1 ag | Lipid droplet | HTR5A ag | MOR-DOR ag conf | HTR5A ag ctr2 | others
CCOC(=O)c1cc(NC(=O)c2cc(C)on2)cc(C(=O)OCC)c1 | -8 | -119 | 22* | 8 | 8 | 3 | 3
Cn1nc(-c2ccccn2)nc2c(=O)n(C)c(=O)nc1-2 | -25 | -223 | 41* | -4 | 9 | 28* | 1
COC(=O)CNC(=O)Cc1c(C)n(C(=O)c2ccc(Cl)cc2)c2ccc(OC)cc12 | -24 | 9 | -2 | -7 | 3 | . | .
O=C(Cn1c(-c2ccccc2)c[n+]2ccsc12)c1ccc([N+](=O)[O-])cc1 | 4 | i | 81* | -4 | -1 | 1 | 40*
O=C(NCc1n[nH]c(=S)n1-c1ccc(Br)cc1)c1cccs1 | -5 | 2 | 0 | 10 | 2 | . | .
CCOC(=O)N1CCN(c2c(NCCN(C)Cc3ccccc3)c(=O)c2=O)CC1 | -2 | -298 | 50* | -1 | 1 | 0 | 0
Cc1ccc(-c2csc3ncnc(-n4nnc5ccccc54)c23)cc1 | 0 | -122 | 23* | -28 | 9 | 2 | 0
CC1CCN(CCCNC(=O)c2cc3c(s2)-c2ccccc2OC3)CC1 | -5 | -7 | 1 | 9 | 1 | . | .
COc1ccc(C(CNC(=O)CSc2ccccc2C)N(C)C)cc1 (stereo not given) | -11 | i | 115* | -6 | 4 | 112* | 0
Cc1ccc(S(=O)(=O)/N=C2/C=C(Sc3ncn[nH]3)C(=O)c3ccccc32)cc1 | -21 | -125 | 23* | -29 | 10 | 5 | -6
OCC1CCCCN1CC(O)COC(c1ccc(F)cc1)c1ccc(F)cc1 (stereo not given) | 2 | -2 | 0 | -3 | -1 | . | .
CCOC(=O)C1(Cc2cccc(F)c2)CCN(Cc2cnn(CC)c2)CC1 | -16 | -332 | 68* | -2 | 1 | -3 | -9
Cc1c2ccccc2c(C)c2c1ccc1ccccc12 | -24 | -100 | 19* | . | 7 | -2 | -2
COc1ccc(-c2cc(-c3ccccc3)nc(NN)n2)cc1OC | 26 | 26 | -5 | 13 | -10 | . | .
Cc1ccc(C)c(-n2cc(CNC(C)Cn3cncn3)c(-c3ccccc3)n2)c1 (stereo not given) | -13 | -201 | 39* | -2 | -7 | 36* | 3
COc1ccc(-n2c(Cc3cccn3C)nnc2SCC(=O)Nc2cccc(OC)c2)cc1 | 5 | 1 | 0 | -6 | -2 | . | .
O=C1C(=O)N(CCS(=O)(=O)c2ccccc2)c2ccc(F)cc21 | 10 | 53* | -10 | 1 | -1 | . | . | MOR-DOR inv conf=-34;HTR5A inv ctr2=-2
Cc1ccc(-n2cccn2)c(CN2CCC(CO)(CCc3ccccc3)CC2)c1 | 8 | -134 | 29* | -25 | -3 | 0 | -3
Cc1ccc(C)c(CN2C(=O)c3ccccc3S(=O)c3ccc(C(=O)N4CCN(c5ccccn5)CC4)cc32)c1 (stereo not given) | -29 | -126 | 27* | -28 | 1 | 14 | 7
CC(=O)Nc1ccc(CN2CCCC(C(=O)c3cccc(C(F)(F)F)c3)C2)cc1 (stereo not given) | 14 | -366 | 58* | -7 | 1 | 56* | -2
COC(=O)c1ccc(S(=O)(=O)c2ccccc2)c(N)c1 | -1 | 14 | -2 | 5 | 3 | . | .
Cn1c(NNC(=O)c2ccccc2F)cc(=O)n(C)c1=O | 26 | 23 | -4 | -10 | 0 | . | .
COc1ccc(/C=C/C(=O)Nc2ccc3nc4n(c(=O)c3c2)CCCC4)cc1 | -33 | -124 | 27* | 0 | 12* | 16 | 2
Oc1ccc(Br)cc1CNc1cccc2cccnc12 | -3 | -89 | 19* | 7 | 1 | -2 | -9
